Assay results as given in ChEMBL document CHEMBL3608306, “Design, synthesis and evaluation of new GEQ derivatives as inhibitors of InhA enzyme and Mycobacterium tuberculosis growth” (Eur J Med Chem, 2015).
Values after ≈ are worked out from the molar mass of the structure shown.

Key:
[1] = tested on: Mycobacterium tuberculosis; assay: Inhibition of Mycobacterium tuberculosis His6-tagged InhA expressed in Escherichia coli BL21 using 2-trans-dodecenoyl-CoA as substrate assessed as conversion of NADH to NAD+ at 250 nM relative to control
Outline: (§1)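 Chirally separated enantiomers were tested for InhA inhibition at 5 µM or 250 nM, run in triplicate. The assay used 2-trans-dodecenoyl-CoA substrate and NADH, read as the decrease in absorbance at 340 nm from NADH oxidation to NAD+. IC50 came from 4-parameter fits of at least six points.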

[2] = tested on: Mycobacterium tuberculosis; assay: Inhibition of Mycobacterium tuberculosis His6-tagged InhA expressed in Escherichia coli BL21 using 2-trans-dodecenoyl-CoA as substrate assessed as conversion of NADH to NAD+ at 50 uM relative to control
Outline: (§2)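 Triplicate NADH-dependent reduction of the substrate analogue 2-trans-dodecenoyl-CoA by InhA, with NADH oxidation to NAD+ followed as the fall in absorbance at 340 nm. Percent inhibition was screened at 50 µM, or at 10 µM where solubility limited. IC50 came from 4-parameter curve fits of at least six concentrations.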

[3] = tested on: Mycobacterium tuberculosis; assay: Inhibition of Mycobacterium tuberculosis His6-tagged InhA expressed in Escherichia coli BL21 using 2-trans-dodecenoyl-CoA as substrate assessed as conversion of NADH to NAD+ at 10 uM relative to control; outline: as §2
[4] = tested on: Mycobacterium tuberculosis; assay: Antimycobacterial activity against Mycobacterium tuberculosis H37Rv after 21 days by microbroth dilution method; format: functional
[5] = Inhibition of Mycobacterium tuberculosis His6-tagged InhA expressed in Escherichia coli BL21 using 2-trans-dodecenoyl-CoA as substrate assessed as conversion of NADH to NAD+; outline: as §2
[6] = tested on: Mycobacterium tuberculosis; assay: Antimycobacterial activity against Mycobacterium tuberculosis H37Rv after 21 days by microbroth dilution method in presence of 3 ug/ml efflux pump inhibitor reserpine; format: functional; details: 504 h
[7] = tested on: Mycobacterium tuberculosis; assay: Antimycobacterial activity against Mycobacterium tuberculosis H37Rv after 21 days by microbroth dilution method in presence of 40 ug/ml efflux pump inhibitor verapamil; format: functional; details: 504 h
[8] = tested on: Mycobacterium tuberculosis; assay: Antimycobacterial activity against Mycobacterium tuberculosis H37Rv after 21 days by microbroth dilution method in presence of 7.5 ug/ml efflux pump inhibitor CCCP; format: functional; details: 504 h
[9] = tested on: Mycobacterium tuberculosis; assay: Ratio of MIC for Mycobacterium tuberculosis H37Rv in absence of CCCP to MIC for Mycobacterium tuberculosis H37Rv in presence of CCCP; format: functional
[10] = tested on: Mycobacterium tuberculosis; assay: Ratio of MIC for Mycobacterium tuberculosis H37Rv in absence of reserpine to MIC for Mycobacterium tuberculosis H37Rv in presence of reserpine; format: functional
[11] = tested on: Mycobacterium tuberculosis; assay: Ratio of MIC for Mycobacterium tuberculosis H37Rv in absence of verapamil to MIC for Mycobacterium tuberculosis H37Rv in presence of verapamil; format: functional
[12] = tested on: Mycobacterium tuberculosis; assay: Inhibition of Mycobacterium tuberculosis His6-tagged InhA expressed in Escherichia coli BL21 using 2-trans-dodecenoyl-CoA as substrate assessed as conversion of NADH to NAD+ at 5 uM relative to control; outline: as §1
[13] = tested on: Mycobacterium tuberculosis; assay: Antimycobacterial activity against Mycobacterium tuberculosis by CFU counting method; format: functional
[14] = tested on: Mycobacterium tuberculosis; assay: Antimycobacterial activity against Mycobacterium tuberculosis by Alamar blue assay; format: functional
[15] = Mycobacterium tuberculosis, H37Rv, 504 h, read-out: MIC

| Structure (SMILES) | inhibition [2] [%] | inhibition [3] [%] | MIC [4, 15] [µM] | IC50 [5] [nM] | other results |
| --- | --- | --- | --- | --- | --- |
| CCCCCCOc1ccc2c(c1)-c1ccccc1C2N1CCN(C(=O)c2ccccc2)CC1 (single isomer, unassigned) [listing 1 of 2 here] | – | – | – | – | inhibition [1]: 0% |
| CCCCC(=O)N1CCN(C2c3ccccc3-c3ccccc32)CC1 | 75 | 45 | 29.9 (≈ 10 µg/mL) | – | – |
| CCCOc1ccc2c(c1)-c1ccccc1C2N1CCN(C(=O)c2ccccc2)CC1 (racemic) | 91 | 84 | 24.2 (≈ 9.98 µg/mL) | 1010 | – |
| CCCCCCOc1ccc2c(c1)-c1ccccc1C2N1CCN(C(=O)c2ccccc2)CC1 (single isomer, unassigned; enantiomer 2) [listing 1 of 2 here] | – | – | – | 102 | MIC [4]: 11 µM (≈ 5 µg/mL); MIC [6]: < 2.7 µM; MIC [7]: 11 µM; MIC [8]: < 2.7 µM; Ratio [9]: >4; Ratio [10]: >4 |
| O=C(Nc1ccccc1)N1CCN(C2c3ccccc3-c3ccccc32)CC1 | 84 | 79 | > 27.1 | 1180 | – |
| CCCCCCOc1ccc2c(c1)-c1ccccc1C2C1CCN(C(=O)c2ccccc2)CC1 (racemic) | 64 | 71 | 88.2 (≈ 40 µg/mL) | 1050 | MIC [6]: 22.1 µM; MIC [7]: 44.1 µM; Ratio [11]: 2; Ratio [10]: 4 |
| COc1ccc2c(c1)-c1ccccc1C2N1CCN(C(=O)c2ccccc2)CC1 (racemic) [listing 1 of 2 here] | 92 | 74 | – | – | inhibition [12]: 60% |
| CCCCNC(=O)N1CCN(C2c3ccccc3-c3ccccc32)CC1 | 68 | 42 | 14.3 (≈ 5 µg/mL) | – | – |
| CCCCCCCCNC(=O)N1CCN(C2c3ccccc3-c3ccccc32)CC1 | 34 | – | > 24.7 | – | – |
| O=C(c1ccccc1)N1CCN(C2c3ccccc3-c3cc(OCc4ccccc4)ccc32)CC1 (racemic) | 63 | 57 | > 21.7 | 1000 | – |
| c1ccc2c(c1)-c1ccccc1C2N1CCNCC1 | 7 | – | > 39.9 | – | – |
| O=C(c1ccc2[nH]ccc2c1)N1CCN(C2c3ccccc3-c3ccccc32)CC1 | 87 | 81 | 50.1 (≈ 19.7 µg/mL) | 860 | MIC [6]: 25.4 µM; MIC [7]: < 12.7 µM; MIC [8]: < 12.7 µM; Ratio [11]: >4; Ratio [9]: >4; MIC [13]: > 125 µM; MIC [14]: > 125 µM |
| [O-][S+](c1ccccc1)N1CCN(C2c3ccccc3-c3ccccc32)CC1 (racemic) | 14 | – | > 26.7 | – | – |
| O=S(=O)(c1ccccc1)N1CCN(C2c3ccccc3-c3ccccc32)CC1 | 12 | – | > 25.6 | – | – |
| CCCCCCc1ccc2c(c1)-c1ccccc1C2N1CCN(C(=O)c2ccccc2)CC1 (racemic) | 60 | 52 | 22.8 (≈ 10 µg/mL) | 1000 | – |
| COc1ccc2c(c1)-c1ccccc1C2N1CCN(C(=O)c2ccccc2)CC1 (stereo in doubt; 31b) [listing 1 of 2 here] | – | – | – | – | inhibition [12]: 68% |
| O=C(c1ccccc1)N1CCC(C2c3ccccc3-c3ccccc32)CC1 | 93 | 88 | 28.3 (≈ 10 µg/mL) | 940 | – |
| COc1ccc2c(c1)-c1ccccc1C2N1CCN(C(=O)c2ccccc2)CC1 (racemic) [listing 2 of 2 here] | – | – | 26 (≈ 10 µg/mL) | 2690 | – |
| CCCOc1ccc2c(c1)C(N1CCN(C(=O)c3ccccc3)CC1)c1ccccc1-2 (racemic) | 88 | 83 | > 24.2 | 1300 | – |

| Structure (SMILES) | inhibition [2] [%] | inhibition [3] [%] | MIC [4, 15] [µM] | IC50 [5] [nM] | other results |
| --- | --- | --- | --- | --- | --- |
| COc1ccc2c(c1)-c1ccccc1C2N1CCN(C(=O)c2ccccc2)CC1 (stereo in doubt; 31b) [listing 2 of 2 here] | – | – | – | 2070 | – |
| S=C(Nc1ccccc1)N1CCN(C2c3ccccc3-c3ccccc32)CC1 | 57 | 32 | > 25.9 | – | – |
| O=C(Nc1ccc([N+](=O)[O-])cc1)N1CCN(C2c3ccccc3-c3ccccc32)CC1 | 33 | – | 12.1 (≈ 5.02 µg/mL) | – | – |
| S=C(c1ccccc1)N1CCN(C2c3ccccc3-c3ccccc32)CC1 | 31 | – | 13.5 (≈ 5 µg/mL) | – | – |
| COc1ccc2c(c1)-c1ccccc1C2N1CCN(C(=O)c2ccccc2)CC1 (single isomer, unassigned; enantiomer 1) [listing 1 of 2 here] | – | – | – | – | MIC [4]: >26 µM |
| O=C(c1ccccc1)N1CCN(C2c3ccccc3-c3ccccc32)CC1 | 94 | 94 | 14.1 (≈ 5 µg/mL) | 490 | MIC [6]: 56.5 µM; MIC [7]: 56.5 µM; MIC [8]: < 3.5 µM; Ratio [9]: >5 |
| CCCCCCOc1ccc2c(c1)-c1ccccc1C2N1CCN(C(=O)c2ccccc2)CC1 (single isomer, unassigned; enantiomer 2) [listing 2 of 2 here] | – | – | – | – | inhibition [1]: 71% |
| CCCCCCOc1ccc2c(c1)-c1ccccc1C2N1CCN(C(=O)c2ccccc2)CC1 (single isomer, unassigned) [listing 2 of 2 here] | – | – | – | – | MIC [4]: >22 µM |
| CP(=O)(c1ccccc1)N1CCN(C2c3ccccc3-c3ccccc32)CC1 (racemic) | 17 | – | > 24.7 | – | – |
| COc1ccc2c(c1)-c1ccccc1C2N1CCN(C(=O)c2ccccc2)CC1 (single isomer, unassigned; enantiomer 1) [listing 2 of 2 here] | – | – | – | – | inhibition [12]: 11% |
| COP(=O)(c1ccccc1)N1CCN(C2c3ccccc3-c3ccccc32)CC1 (racemic) | 17 | – | > 25.7 | – | – |
| O=C1CN(C2c3ccccc3-c3ccccc32)CCN1C(=O)c1ccccc1 | 26 | – | > 27.1 | – | – |
| CCCCCCCCC(=O)N1CCN(C2c3ccccc3-c3ccccc32)CC1 | 47 | 22 | 12.8 (≈ 5 µg/mL) | – | – |
| CCCCCCc1ccc2c(c1)C(N1CCN(C(=O)c3ccccc3)CC1)c1ccccc1-2 (racemic) | 48 | 45 | 22.8 (≈ 10 µg/mL) | – | – |
| CCCCCCOc1ccc2c(c1)-c1ccccc1C2N1CCN(C(=O)c2ccccc2)CC1 (racemic) [listing 1 of 2 here] | 79 | 70 | – | – | inhibition [1]: 53% |
| CCCCCCCCc1ccc2c(c1)C(N1CCN(C(=O)c3ccccc3)CC1)c1ccccc1-2 (racemic) | 54 | 27 | > 21.4 | – | – |
| NNC(=O)c1ccncc1 [ISONIAZID] | – | – | 0.4 (≈ 0.0549 µg/mL) | – | – |
| CCCCCCOc1ccc2c(c1)-c1ccccc1C2N1CCN(C(=O)c2ccccc2)CC1 (racemic) [listing 2 of 2 here] | – | – | 22 (≈ 10 µg/mL) | 200 | – |
